Assay [1] deals with T1, Muscarinic acetylcholine receptor M1 (Homo sapiens) (UniProt P11229).
T1 sequence (whole entry): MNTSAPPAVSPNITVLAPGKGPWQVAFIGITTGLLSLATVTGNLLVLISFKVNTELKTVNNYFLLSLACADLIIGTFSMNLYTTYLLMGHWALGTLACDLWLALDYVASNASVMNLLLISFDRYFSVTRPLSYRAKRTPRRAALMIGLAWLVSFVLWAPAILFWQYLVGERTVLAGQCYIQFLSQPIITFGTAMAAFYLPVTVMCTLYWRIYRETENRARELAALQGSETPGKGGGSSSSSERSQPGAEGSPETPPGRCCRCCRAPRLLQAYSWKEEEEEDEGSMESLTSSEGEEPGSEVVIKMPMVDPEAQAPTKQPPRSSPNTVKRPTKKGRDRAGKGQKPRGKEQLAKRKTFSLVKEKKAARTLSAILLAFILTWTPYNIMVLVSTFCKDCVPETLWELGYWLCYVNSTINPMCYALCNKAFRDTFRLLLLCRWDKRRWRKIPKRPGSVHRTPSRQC
Description: Antagonist activity at muscarinic M1 receptor (unknown origin) expressed in HEK293T cells assessed as inhibition of UNC1679 calcium mobilization at 30 uM. The assay is classed as functional, cell-based. The conditions noted are these: HEK-293T. The method in brief: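 Test compound assayed for M1 antagonism at one concentration, 30 μM, scored as percent inhibition.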
For orientation: Calcium assays in cells follow changes in intracellular calcium, usually with a dye or a luminescent sensor.

Assay [2] deals with T2, Muscarinic acetylcholine receptor M1 (Homo sapiens, UniProt P11229).
T2 sequence (P11229 whole entry): T1 sequence (whole entry)
Description: Antagonist activity at muscarinic M1 receptor (unknown origin) expressed in HEK293T cells assessed as inhibition of UNC1679 calcium mobilization. It is filed as functional, cell-based, HEK-293T.

Each structure is given as a SMILES string.

Usually inhibition stands for the share of the control response that was lost under treatment. As for `CCN1Cc2ccc(NC(=O)c3ccc(C(=O)N4CCC(C5CCCN5)CC4)cc3)cc2C1` (configuration not stated), the inhibition in assay [1] was under 20%. For orientation: IC50 means the midpoint of a concentration-inhibition curve. For the compound `O=C(c1ccc(C(=O)N2CCC(N3CCCC3)CC2)c(Nc2ccccc2)c1)N1CCC(N2CCCC2)CC1`, in assay [2], the IC50 amounted to 3.5 µM.
